# Measurements: ChEMBL document CHEMBL1142379, “Substituted 2-oxo-azepane derivatives are potent, orally active gamma-secretase inhibitors” (Bioorg Med Chem Lett, 2008)
# The source made the active and inactive calls. The calls are words filed in the database; no cut-off is given here.
# Experiments:
# Gamma-secretase = assay: Inhibition of human gamma secretase in HEK293 cells assessed as reduction of amyloid beta level by ELISA; assay type: cell-based
# [1] = Clearance in human microsomes assessed per mg of protein; assay type: ADME, Microsome
# Summary of the method: (§1)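 Intrinsic clearance in human and mouse liver microsomes, expressed as µl/min/mg protein.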
# [2] = Clearance in mouse microsomes assessed per mg of protein; assay type: ADME, Liver, Microsome; summary of the method: as §1
# Mus musculus [3] = assay: Inhibition of human gamma secretase expressed in PS2APP transgenic mouse at 20 mg/kg, po after 3 days; assay type: functional, organism-based; parameters: dose 20 mg/kg
# Summary of the method: (§2)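 PS2APP transgenic mice (human APP driven by neuron-specific Thy1 promoter) dosed 3 × 20 mg/kg po or ip; γ-secretase inhibition read as accumulation of CTFβ in total brain by Western blot, chemiluminescent band quantified and normalized to an endogenous control protein; reference inhibitor LY411575.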
# Mus musculus [4] = assay: Inhibition of human gamma secretase expressed in PS2APP transgenic mouse at 20 mg/kg, ip after 3 days; assay type: functional, organism-based; parameters: dose 20 mg/kg; summary of the method: as §2
# [5] = Ratio of drug level in brain to plasma in PS2APP transgenic mouse at 20 mg/kg, po after 2 hrs; assay type: ADME, organism-based; parameters: dose 20 mg/kg, route oral; conditions: read-out: BPR
# Summary of the method: (§3)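 Single 20 mg/kg oral dose in mice; plasma and brain concentrations taken at 2 h, brain/plasma ratio calculated; N = 3.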
# [6] = Solubility of the compound; assay type: physicochemical
# [7] = Distribution coefficient, log D of the compound; assay type: physicochemical; conditions: octanol/water
# [8] = Drug level in PS2APP transgenic mouse brain at 20 mg/kg, po after 2 hrs; assay type: ADME, organism-based; parameters: dose 20 mg/kg, route oral; conditions: read-out: Drug uptake; summary of the method: as §3
# MDR1 = assay: Permeability from apical to basolateral side of pig LLC-PK1 cell transfected with human MDR1; assay type: ADME, cell-based, Sus scrofa; conditions: read-out: permeability
# Summary of the method: (§4)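 Bidirectional transport across LLC-PK1 monolayers exogenously expressing human MDR1 (P-gp), compound at 1 μM; apical-to-basolateral and reverse permeabilities measured, export ratio derived; run with and without elacridar (5 μM) as transport inhibitor. Passive permeability estimated from experiments with active transport inhibited.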
# LLC-PK1 [9] = assay: Ratio of permeability from basolateral to apical over apical to basolateral side of the pig LLC-PK1 cell transfected with human MDR1 at 1 uM; assay type: ADME, cell-based, Sus scrofa; conditions: llc-pk1, 1 µM; summary of the method: as §4
# LLC-PK1 [10] = assay: Ratio of permeability from basolateral to apical over apical to basolateral side of the pig LLC-PK1 cell transfected with human MDR1 at 1 uM in presence of elacridar; assay type: ADME, cell-based, Sus scrofa; conditions: llc-pk1, 1 µM; summary of the method: as §4
SMILES,IC50 (Gamma-secretase) [µM],microsomal CLint [1] [µL/min/mg],microsomal CLint [2] [µL/min/mg],also measured
CN(C)C(=O)c1ccc(CN(C2CCCCNC2=O)S(=O)(=O)c2ccc(Cl)cc2)cc1 (centres undefined),2,–,–,–
CC1(C)CCCC(N(Cc2ccc(C(=O)NC3CC3)cc2)S(=O)(=O)c2ccc(Cl)cc2)C(=O)N1 (centres undefined),> 20,–,–,–
CC(C)C[C@H](C(=O)NO)N(Cc1ccc2c(c1)OCO2)S(=O)(=O)c1ccc(Cl)cc1,2.6,–,–,–
NC(=O)c1ccc(CN([C@@H]2CCCCNC2=O)S(=O)(=O)c2ccc(Cl)cc2)cc1,0.08,–,–,–
O=C(NC1CC1)c1ccc(CN([C@@H]2CC(F)(F)CCNC2=O)S(=O)(=O)c2ccc(Cl)cc2)cc1,0.004,1.9,2.2,Activity (Mus musculus [3]): inactive; Activity (Mus musculus [4]): inactive
O=C1NCCCC1N(Cc1ccc2c(c1)OCO2)S(=O)(=O)c1ccc(Cl)cc1 (centres undefined),14,–,–,–
O=C1NCCC1N(Cc1ccc2c(c1)OCO2)S(=O)(=O)c1ccc(Cl)cc1 (centres undefined),> 20,–,–,–
CC(C)C[C@H](C(N)=O)N(Cc1ccc2c(c1)OCO2)S(=O)(=O)c1ccc(Cl)cc1,0.008,34,282,solubility [6]: < 1 µg/mL; logD [7]: > 3
CC1(C)CCNC(=O)C(N(Cc2ccc(C(=O)NC3CC3)cc2)S(=O)(=O)c2ccc(Cl)cc2)C1 (centres undefined),0.006,45,191,–
CC1(C)CCCNC(=O)C1N(Cc1ccc(C(=O)NC2CC2)cc1)S(=O)(=O)c1ccc(Cl)cc1 (centres undefined),0.39,–,–,–
COc1ccc(CN([C@@H]2CC(F)(F)CCNC2=O)S(=O)(=O)c2ccc(Cl)cc2)cn1,0.03,9,72,Activity (Mus musculus [3]): Active; concentration at 2 h [8]: 60 ng/g; Kp at 2 h [5]: 0.06; Papp A→B (MDR1): 280 nm/s; Ratio (LLC-PK1 [9]): 2.2; Ratio (LLC-PK1 [10]): 1
COc1ccc(CN(C2CCCCNC2=O)S(=O)(=O)c2ccc(Cl)cc2)c(F)c1 (centres undefined),0.15,–,–,–

# The next lines start with results.
IC50 (Gamma-secretase) [µM],microsomal CLint [1] [µL/min/mg],microsomal CLint [2] [µL/min/mg],SMILES,also measured
0.12,93,110,CC(C)(C)C1CCNC(=O)C(N(Cc2ccc(C(=O)NC3CC3)cc2)S(=O)(=O)c2ccc(Cl)cc2)C1 (racemic),–
–,–,5.4,O=C(NC1CC1)c1ccc(CN([C@@H]2CCC(F)(F)CNC2=O)S(=O)(=O)c2ccc(Cl)cc2)cc1,–
0.02,13,105,COc1ccc(CN([C@@H]2CC(F)(F)CCNC2=O)S(=O)(=O)c2ccc(Cl)cc2)c(F)c1,–
0.9,–,–,COc1ccc(CN(C2CCCCNC2=O)S(=O)(=O)c2ccc(Cl)cc2)cn1 (centres undefined),–
0.04,51,203,CC(C)C1CCNC(=O)C(N(Cc2ccc(C(=O)NC3CC3)cc2)S(=O)(=O)c2ccc(Cl)cc2)C1 (racemic),–
–,19,121,COc1ccc(CN([C@@H]2CC(F)(F)CCNC2=O)S(=O)(=O)c2ccc(Cl)cc2)c(F)c1F,Kp at 2 h [5]: < 0.1
0.02,19,39,O=C(NC1CC1)c1ccc(CN(C2CC(C(F)(F)F)CCNC2=O)S(=O)(=O)c2ccc(Cl)cc2)cc1 (racemic),–
0.015,36,655,CC1(C)CCNC(=O)[C@H](N(Cc2ccc(C(=O)NC3CC3)cc2)S(=O)(=O)c2ccc(Cl)cc2)C1,–
9,–,–,O=C1NCCCCCC1N(Cc1ccc2c(c1)OCO2)S(=O)(=O)c1ccc(Cl)cc1 (centres undefined),–
0.17,–,–,O=C(NC1CC1)c1ccc(CN(C2CCCCNC2=O)S(=O)(=O)c2ccc(Cl)cc2)cc1 (centres undefined),–
3.5,–,–,CC1(C)CCC(N(Cc2ccc(C(=O)NC3CC3)cc2)S(=O)(=O)c2ccc(Cl)cc2)C(=O)NC1 (centres undefined),–
0.14,–,–,O=C(O)CCc1ccc(CN([C@@H]2CCCCNC2=O)S(=O)(=O)c2ccc(Cl)cc2)cc1,–
